Legend:
[1] = tested on: neutrophil‐platelet and monocyte‐platelet aggregates; test: Leukocyte‐platelet aggregates by flow cytometry in SCD patients; type: in vivo, human; settings: day 29, 25 mg twice daily
How it was run: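 Citrated whole blood was taken before dosing on days 1, 2, 7, 14, 21 and 29 and at baseline. Within 30 min it was mixed with FacsLysing solution and refrigerated, then spun 5 min at 500 g. Cells were resuspended in HEPES/NaCl/0.5% BSA, pH 7.4, and stained with PC5-anti-CD14 plus PE-CD42a or isotype. Flow cytometry reported aggregates as % cells and size as CD42a MFI. Day-29 percent change was estimated by repeated-measures model, with Holm-Bonferroni-adjusted P.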

[2] = tested on: HbF and Hb levels; test: Hematology; type: in vivo, human; settings: day 29, 5‐mg or 25‐mg twice‐daily groups
How it was run: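 Stable SCD patients randomized 3:1 active:placebo to oral test compound 5 mg or 25 mg or placebo, twice daily ~12 h apart with water for 29 (+1) days. HbF (%) was measured centrally at baseline and before dosing on day 29. Baseline HbF was classed low (<10%) or high (≥10%), split at the sample median.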

[3] = tested on: plasma cGMP; test: Plasma cGMP levels in SCD patients; type: in vivo, human; settings: PF‐04447943 treatment, current study (data not shown)
[4] = Plasma pharmacokinetics of PF‐04447943, phase Ib study; type: in vivo, human; settings: for AUC0−12 (dn) / Cmax (dn): dose normalized to 1 mg; for AUC0−12 (dn) / Cmax (dn) / Cmax: geometric mean (geometric %CV); for Tmax / Cmax / AUC(0-t): human, plasma; for Tmax / Cmax: oral; for AUC(0-t): po
[5] = tested on: cGMP in mouse brain tissue; settings: systemic administration; cited from earlier work
[6] = tested on: cGMP in cerebral spinal fluid; settings: systemic administration; cited from earlier work
[7] = tested on: patients with stable sickle cell disease; test: Safety and tolerability, phase Ib study; type: in vivo, human
[8] = tested on: Townes SCD mice; settings: PF‐04447943 alone, pretreatment; cited from earlier work
[9] = tested on: Berkeley SCD mouse model; settings: administered after a challenge; cited from earlier work
[10] = tested on: hospitalized patients with SCD and VOC; settings: randomized, placebo‐controlled; cited from earlier work
[11] = 5 mg twice daily, % of patients

Compound: C[C@@H]1CN(Cc2ncccn2)C[C@H]1c1nc2c(cnn2C2CCOCC2)c(=O)[nH]1 [PF‐04447943, 6‐[(3S,4S)‐4‐methyl‐1‐(pyrimidin‐2‐ylmethyl)pyrrolidin‐3‐yl]‐1‐(tetrahydro‐2H‐pyran‐4‐yl)‐1,5‐dihydro‐4H‐pyrazolo[3,4‐d]pyrimidin‐4‐one]
- reduction from baseline in size of neutrophil‐platelet aggregates ([1]; adjusted P = 0.018): 34%
- reduction from baseline in number of circulating monocyte‐platelet aggregates ([1]; adjusted P = 0.025): 52%
- reduction from baseline in number of neutrophil‐platelet aggregates ([1]; adjusted P = 0.095): 46%
- reduction from baseline in size of circulating monocyte‐platelet aggregates ([1]; adjusted P = 0.140): 36%
- change in HbF level [2]: No significant changes
- change in plasma cGMP levels [3]: no significant changes
- dose proportionality of plasma exposure (AUC0‐12, Cmax) ([4]; 5 and 25 mg, day 1): dose proportional
- AUC0−12 (dn) ([4]; day 1, 5 mg): 48 (35) ng·h/mL/mg
- Cmax (dn) ([4]; day 1, 5 mg): 9.2 (39) ng/mL/mg
- AUC0−12 (dn) ([4]; day 1, 25 mg): 47 (29) ng·h/mL/mg
- Cmax (dn) ([4]; day 1, 25 mg): 9.9 (31) ng/mL/mg
- Tmax ([4]; 5 mg): 1.9 h
- Cmax ([4]; 5 mg, day 1, 5 mg): 45.8 ng/mL
- Tmax ([4]; 25 mg): 1 h
- Cmax ([4]; 25 mg, day 1, 25 mg): 248 ng/mL
- AUC(0-t) ([4]; 5 mg): 242 ng·h/mL
- AUC(0-t) ([4]; 25 mg): 1170 ng·h/mL
- cGMP in mouse brain tissue [5]: accumulation of cGMP in mouse brain tissue
- cGMP in cerebral spinal fluid in the rat [6]: dose‐dependent increases
- patients who experienced sickle cell pain crisis ([7]; 5 mg twice daily): 14%
- treatment‐related AE: dizziness [7, 11]: 0%
- treatment‐related AE: fatigue [7, 11]: 0%
- treatment‐related AE: headache ([7]; 5 mg twice daily, up to 29 days, % of patients): 0%
- patients who experienced sickle cell pain crisis ([7]; 25 mg twice daily): 13%
- treatment‐related AE: dizziness ([7]; 25 mg twice daily, % of patients): 13%
- deaths during the study ([7]; 5 and 25 mg twice daily): No deaths occurred
- tolerability ([7]; 5 and 25 mg twice daily, 29‐day treatment period): well tolerated
- number of neutrophil‐platelet aggregates [8]: decrease in neutrophil‐platelet aggregates

Compound: C[C@@H]1O[C@@H](O[C@@H]2[C@@H](NC(=O)c3cc(=O)[nH]c(=O)[nH]3)C[C@@H](C(=O)NCCNC(=O)COCCOCC(=O)Nc3cc(S(=O)(=O)O)cc4cc(S(=O)(=O)O)cc(S(=O)(=O)O)c34)C[C@H]2O[C@@H]2O[C@H](CO)[C@H](O)[C@H](O[C@@H](CC3CCCCC3)C(=O)O)[C@H]2OC(=O)c2ccccc2)[C@@H](O)[C@H](O)[C@@H]1O [rivipansel]
- leukocyte adhesion [9]: reduced leukocyte adhesion
- time to VOC resolution, length of stay, parenteral opioid requirement [10]: trends toward improved

Source: PMC6440678 (Clinical and Translational Science, 2018)
